CSN deneddyl inh: CSN deneddylation inhibition | 360,000 compounds, 0.38% hits | Q92905 | inhibition, % at 12.5 µM | Purified CSN, SCF-Nedd8-OG deneddylation, fluorescence polarization;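 active means pattern-corrected inhibition above about 35%, with an unprinted fluorescence ratio check between 0.5 and 1.5, limit read from the data, passing the limit was not always enough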
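Schedule: reaction 90 min, room temperature / Assay system: HEK293T-derived human Csn5 enzyme / Input: Csn5 at 0.24 nM final / Measure: inhibition of Csn5 cleavage, % / Control set: substrate-only high control, full reaction low control / Technique: fluorescence polarization of the substrate / Buffer or medium: Tris/NaCl/DTT buffer, pH 7.5 / Reagent: SCFSkp2-Nedd8OG substrate at 10 nM final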
HNF4A DNA FP: change in binding of human HNF4 alpha to DNA; HNF4a-FITC DNA binding, fluorescence polarization, 1 h; activity change, % at 10 µM; 360,000 compounds, 0.3% hits; in the data active means activity change above about 30%, passing the limit was not always enough
NR1D1 modulator: modulates human Rev-erb alpha binding to DNA | 370,000 compounds, 0.79% hits | P20393 | activity, % at 10 µM | Rev-erbα–FITC-DNA binding, fluorescence polarization, 90 min | AID 1259318;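 active means activity above about 14%, limit read from the data; passing the limit was not always enough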
TPT1 inhibitor: C. albicans TPT1 enzyme inhibition; recombinant caTPT1, FP RNA substrate dephosphorylation; inhibition, % at 5 µM; 300,000 compounds, 0.81% hits; AID 1962;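 active means inhibition above the mean of all tested compounds plus 3 SD, set per screening campaign, cut at about 24% in these data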
TPT1 inh confirm: confirmation of Candida albicans TPT1 inhibitors. inhibition, % at 5 µM. 2,400 compounds, 74% hits. shares compounds with TPT1 inhibitor. recombinant caTPT1, fluorescence polarization, RNase T1 coupled;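 active means inhibition above the primary screen limit, the mean inhibition of all tested compounds plus 3 SD, cut at about 25% in these data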
RNase T1 counter: counter-screen for TPT1 inhibitors: inhibitors of Aspergillus oryzae RNase T1; shares compounds with TPT1 inhibitor; RNase T1 cleavage, fluorescence polarization, 1536-well; inhibition, % at 5 µM; 2,400 compounds, 83% hits; AID 2153;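 active means inhibition above the solvent-only control well mean plus 3 SD, limit set per screening run, cut at about 23% in these data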;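 further: inhibitors block cleavage so intact labeled substrate keeps polarization high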
CSN5 deneddyl: Csn5 (human) deneddylation inhibition, single-concentration validation | shares compounds with CSN deneddyl inh | Csn5 deneddylation of SCF-Nedd8OG, fluorescence polarization, 90 min | inhibition, % at 16.6 µM | 540 compounds, 62% hits | AID 720654; in the data active means inhibition above about 50%
MMP-2 counter: counter-screen for CSN deneddylation inhibitors: human MMP-2 inhibition | shares compounds with CSN deneddyl inh | recombinant MMP-2, FRET substrate fluorescence, 60 min | inhibition, % at 16.6 µM | 540 compounds, 33% hits | AID 720655;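 active means corrected plate-normalized z-score of 5 or more, or -5 or less, or inhibition of 15% or more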
Thrombin cntr: thrombin (bovine) inhibition, counter-screen for CSN hits; 540 compounds, 49% hits; shares compounds with CSN deneddyl inh; AID 720656; inhibition, % at 16.6 µM; bovine thrombin cleavage of Ub4-pepOG, fluorescence polarization;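 active means inhibition at or above a set limit, with a fluorescence interference ratio between 0.5 and a set maximum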
Target sequence (P00735 whole entry, looked up): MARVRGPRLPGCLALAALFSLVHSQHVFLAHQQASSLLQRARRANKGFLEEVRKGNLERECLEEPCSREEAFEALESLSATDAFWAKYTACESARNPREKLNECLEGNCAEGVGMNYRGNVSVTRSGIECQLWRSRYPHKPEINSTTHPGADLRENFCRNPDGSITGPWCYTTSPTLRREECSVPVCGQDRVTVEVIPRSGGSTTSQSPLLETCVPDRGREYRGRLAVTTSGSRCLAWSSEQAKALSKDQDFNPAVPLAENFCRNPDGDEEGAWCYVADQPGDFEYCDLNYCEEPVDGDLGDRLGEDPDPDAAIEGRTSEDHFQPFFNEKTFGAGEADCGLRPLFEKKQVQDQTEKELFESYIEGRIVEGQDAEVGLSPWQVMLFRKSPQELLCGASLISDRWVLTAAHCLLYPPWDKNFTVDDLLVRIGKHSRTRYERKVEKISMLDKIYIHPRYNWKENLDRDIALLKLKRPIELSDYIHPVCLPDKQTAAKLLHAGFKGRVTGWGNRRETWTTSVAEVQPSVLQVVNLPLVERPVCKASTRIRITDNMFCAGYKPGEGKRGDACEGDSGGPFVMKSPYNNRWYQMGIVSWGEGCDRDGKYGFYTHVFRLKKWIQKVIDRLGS
Numbers stand for hits; – = inactive; · = no result given; + = active, no number. Only some compounds are listed: those with a hit (about 1.7% of all), similar ones and a draw of the others.

SMILES	CSN deneddyl inh	HNF4A DNA FP	NR1D1 modulator	TPT1 inhibitor	TPT1 inh confirm	RNase T1 counter	CSN5 deneddyl	MMP-2 counter	Thrombin cntr
COc1cc(/C=C(\C#N)C(=O)c2ccc(O)c(O)c2)cc(I)c1O	+	–	–	129.2	180.3	160.9	–	-106.0	–
O=c1[nH]c(=S)[nH]c2c1C(c1ccc(Br)cc1)c1c([nH]c(=S)[nH]c1=O)O2	83.9	–	–	81.7	–	–	50.1	32.6	84.8
Cc1ccc(S(=O)(=O)NC(CCCNC(=O)OCc2ccccc2)C(=O)O)cc1 (centres undefined)	·	·	–	·	·	·	·	·	·
CCOC(=O)C1=C(C)N=c2s/c(=C/c3ccc(OCC(=O)O)c(OC)c3)c(=O)n2C1c1ccc(Cl)cc1 (centres undefined)	40.4	–	–	41.8	59.9	71.8	85.3	–	–
Cc1cc(/C=C2/SC(=S)N(c3cccc(Cl)c3)C2=O)c(C)n1-c1cccnc1	47	43	–	114	88	99	128	–	–
COc1cc(/C=C2\SC(=S)N(NC(=O)c3ccc(O)c(OC)c3)C2=O)ccc1O	64.0	58.6	–	34.5	44.2	58.3	89.6	–	80.4
COc1ccc(-n2c(O)c(/C=N/Nc3nc(C)cc(C)n3)c3ccccc3c2=O)cc1OC	–	–	–	–	·	·	·	·	·
N=C1/C(=C\c2ccc(-c3cccc(C(=O)O)c3)o2)C(=O)N=C2SC=C(c3ccccc3)N12	64.2	–	–	66.4	81.7	91.6	·	16.5	28.6
CC1=Nc2ccccc2/C1=C/c1sc(=N)n(-c2nccs2)c1O	44.2	–	·	98.8	111.9	122.5	–	16.5	43.5
COC(=O)CN1C(=S)N(c2ccc(OC)cc2)C(=O)/C1=C/c1ccc(N2CCOCC2)cc1	35.6	60.8	–	150.7	116.0	122.9	175.0	–	–
COc1cc(F)cc(-c2ccc3c(c2)c(-c2cccs2)c(-c2cc(OC)cc(OC)c2)n3C)c1	–	–	–	·	·	·	·	·	·
COc1ccc(OC)c(CN(CC(F)(F)F)S(=O)(=O)c2ccccc2Br)c1	·	·	–	·	·	·	·	·	·
O=C(NCCc1ccccc1Cl)[C@@H]1CCCN1C(=O)[C@@H](NC(=O)N1CCOCC1)c1ccccc1	·	·	–	·	·	·	·	·	·
CCCN(CCC)CC(O)Cn1cc(/C=C/C(=O)c2cccs2)c2ccccc21 (centres undefined)	41.6	–	–	61.4	63.6	71.9	70.7	–	34.6
CCCCCN1CCCCC(NC(=O)c2ccccc2OC)C1=O (centres undefined)	·	·	–	·	·	·	·	·	·
O=C(O)CN1C(=O)/C(=C\c2ccccc2OCc2ccccc2)SC1=S	–	–	–	·	·	·	·	·	·
O=C1NC(=Nc2ccccc2)S/C1=C\C=C\c1ccco1	73.6	–	–	24.5	–	34.2	79.7	–	–
COCCN1CCCc2nc(-c3ccc(Br)cc3)ccc21	·	·	–	·	·	·	·	·	·
CCOc1cc(/C=C2\SC(=S)N(NC(=O)c3cccnc3)C2=O)ccc1O	36.0	48.6	–	50.1	38.6	54.0	58.4	–	35.6
C[C@H](O)[C@@H]1C(=O)N2CCc3c([nH]c4cccc(-c5ccccc5)c34)[C@@H]2C[C@@H]1N(C)C(=O)Nc1ccccc1	·	·	–	·	·	·	·	·	·
Cc1cc2oc3ccc(NCCCn4ccnc4)cc3c(=O)c2cc1C	48.1	73.2	–	55.2	64.0	73.4	137.0	60.8	30.0
COc1cc2cc3c(N)c(C(=O)Nc4sc(C)c(C)c4C#N)sc3nc2cc1OC	73.8	–	–	36.2	38.8	49.4	81.7	–	–
CC(=O)c1ccc(N2CCN(S(=O)(=O)c3ccc4c(c3)CCC(=O)N4)CC2)cc1	–	–	–	·	·	·	·	·	·
O=C(N[C@H](Cc1ccccc1)C(=O)N1CCN(c2ncccn2)CC1)[C@H]1O[C@@H](n2ccc(=O)[nH]c2=O)[C@H](O)[C@@H]1O	·	·	–	·	·	·	·	·	·
COC(=O)c1cnn(-c2nc(-c3ccccc3)cs2)c1N	–	–	–	–	·	·	·	·	·
SMILES	CSN deneddyl inh	HNF4A DNA FP	NR1D1 modulator	TPT1 inhibitor	TPT1 inh confirm	RNase T1 counter	CSN5 deneddyl	MMP-2 counter	Thrombin cntr
CCC(=O)N1CCc2cc(S(=O)(=O)N3CCN(c4ccccc4)CC3)ccc21	–	–	–	–	·	·	·	·	·
O=C(Nc1ccc2[nH]ccc2c1)c1cc(-c2ccc(Cl)cc2)nc2ccccc12	·	·	–	·	·	·	·	·	·
O=S(=O)(Nc1cc2nc3ccccc3nc2n1Cc1ccccc1)c1ccc(Cl)cc1	69.6	–	–	43.6	38.7	51.2	76.8	–	–
CCN1CCc2c(sc(NC(=O)c3cc4ccccc4cc3OC)c2C(N)=O)C1	37.9	36.7	–	46.1	39.8	45.6	56.2	–	–
CN(/N=C/c1ccc(-c2ccc([N+](=O)[O-])cc2)o1)c1ccccc1	50	48	–	73	74	82	92	–	25
Cc1cc(/C=C2\SC(=S)N(C)C2=O)c(C)n1-c1ccccc1O	39	–	–	147	147	142	63	–	37
COc1cc(/C=C2\SC(=S)N(NS(=O)(=O)c3ccc(C)cc3)C2=O)ccc1O	41.1	–	–	29.9	36.0	47.8	63.0	15.2	67.6
O=C1/C(=C\c2ccc(O)c(O)c2)N=C2CCCCCN12	38.5	–	–	26.6	44.8	46.9	69.1	–	45.0
Nc1[nH]c(C(=O)c2ccccc2)c(-c2ccc(O)cc2)c1C(=O)NCCc1c[nH]c2ccccc12	·	·	–	·	·	·	·	·	·
Cc1cc(/C=C2\SC(=S)NC2=O)c(C)n1-c1cccc(O)c1	66	97	–	90	85	98	–	19	66
COC(=O)c1c(NC(=O)C2(C)Cc3ccccc3C(=O)O2)sc2c1CCCC2 (centres undefined)	–	–	–	–	·	·	·	·	·
CCN(CC)c1ccc(-c2sc(Nc3ccccc3)n[n+]2-c2ccc(F)cc2)cc1	65	–	–	95	120	117	146	–	–
Cc1occc1C(=O)/C(C#N)=C/c1ccc(O)c(Br)c1	40.2	–	–	112.9	169.4	160.8	–	–	57.1
COc1ccc(Cn2c(/C=C/c3ccccc3)nc3ccccc32)cc1	–	–	–	–	·	·	·	·	·
Cc1cc(/C=C2\SC(=S)N(C)C2=O)c(C)n1-c1ccc(O)cc1	51	79	–	120	129	129	181	–	62
CC(C)N1CCc2c(sc(NC(=O)c3ccc4ccccc4c3)c2C(N)=O)C1	56.9	63.5	–	96.2	89.6	96.3	+	–	47.9
CCCCn1c(O)c(N=Nc2ccccn2)c2ccccc21	–	–	–	–	·	·	·	·	·
